Data as given in ChEMBL document CHEMBL4400512, “Searching for new agents active against Candida albicans biofilm: A series of indole derivatives, design, synthesis and biological evaluation” (Eur J Med Chem, 2019).
In brackets after ≈: the same amount, converted by molar mass.

Legend:
Candida albicans [1] = experiment: Antibiofilm activity against Candida albicans ATCC 10231 assessed as inhibition of biofilm formation by XTT reduction assay; format: functional
Method in brief: (§1)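 Biofilm assay after Pierce et al., with compound applied either during biofilm formation or to 24 h pre-formed (mature) biofilm. Read-out is metabolic activity of cells in the biofilm by XTT reduction. BMIC50 is the lowest concentration giving a 50% drop relative to untreated growth control. Tested in triplicate, at least two experiments on separate dates; median reported.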

Candida albicans [2] = experiment: Antibiofilm activity against Candida albicans ATCC 10231 assessed as inhibition of mature biofilm formation by XTT reduction assay; format: functional; method in brief: as §1
Candida albicans [3] = experiment: Antifungal activity against planktonic form of Candida albicans ATCC 10231 by broth microdilution method; format: organism-based; settings: in vitro
Method in brief: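 CLSI M27-A3 broth microdilution. Cells grown on Sabouraud dextrose agar at 35°C for 24 h; final inoculum 1×10^3–5×10^3 cells/mL. Compounds from DMSO stocks, final DMSO below 1%, final range 256–0.25 µg/mL. Controls were DMSO 1% and fluconazole reference. MIC50 is the lowest concentration giving ≥50% growth inhibition. Three independent experiments in duplicate; median reported.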

c1ccc(CNCCc2c[nH]c3ccccc23)cc1
MBIC50 (Candida albicans [1]): 32 µg/mL | MBIC50 (Candida albicans [2]): 32 µg/mL | MIC50 (Candida albicans [3]): > 128 µg/mL

O=C(NCCc1c[nH]c2ccccc12)c1ccc([N+](=O)[O-])o1
MBIC50 (Candida albicans [1]): 128 µg/mL | MBIC50 (Candida albicans [2]): 16 µg/mL | MIC50 (Candida albicans [3]): > 128 µg/mL

O=[N+]([O-])c1ccc(CNCCc2c[nH]c3ccccc23)o1
MBIC50 (Candida albicans [1]): 16 µg/mL | MBIC50 (Candida albicans [2]): 16 µg/mL | MIC50 (Candida albicans [3]): > 128 µg/mL

O=C(NCCc1c[nH]c2ccccc12)c1ccccn1
MBIC50 (Candida albicans [1]): 32 µg/mL | MBIC50 (Candida albicans [2]): 32 µg/mL | MIC50 (Candida albicans [3]): > 128 µg/mL

C(=C\c1ccccc1)/CNCCc1c[nH]c2ccccc12
MBIC50 (Candida albicans [1]): 8 µg/mL | MBIC50 (Candida albicans [2]): 64 µg/mL | MIC50 (Candida albicans [3]): 64 µg/mL (≈ 232 µM)

COc1ccc(CNCCc2c[nH]c3ccccc23)cc1[N+](=O)[O-]
MBIC50 (Candida albicans [1]): 128 µg/mL | MBIC50 (Candida albicans [2]): 32 µg/mL | MIC50 (Candida albicans [3]): > 128 µg/mL

Brc1ccccc1CNCCc1c[nH]c2ccccc12
MBIC50 (Candida albicans [1]): 16 µg/mL | MBIC50 (Candida albicans [2]): 16 µg/mL | MIC50 (Candida albicans [3]): 128 µg/mL (≈ 389 µM)

O=[N+]([O-])c1ccc(CNCCc2c[nH]c3ccccc23)cc1
MBIC50 (Candida albicans [1]): 32 µg/mL | MBIC50 (Candida albicans [2]): 32 µg/mL | MIC50 (Candida albicans [3]): > 128 µg/mL

CN(C)c1ccc(CNCCc2c[nH]c3ccccc23)cc1
MBIC50 (Candida albicans [1]): 32 µg/mL | MBIC50 (Candida albicans [2]): 16 µg/mL | MIC50 (Candida albicans [3]): > 128 µg/mL

Brc1cccc(CNCCc2c[nH]c3ccccc23)c1
MBIC50 (Candida albicans [1]): 4 µg/mL | MBIC50 (Candida albicans [2]): 32 µg/mL | MIC50 (Candida albicans [3]): 64 µg/mL (≈ 194 µM)

O=[N+]([O-])c1ccc(/C=C/CNCCc2c[nH]c3ccccc23)cc1
MBIC50 (Candida albicans [1]): 8 µg/mL | MBIC50 (Candida albicans [2]): >128 µg/mL | MIC50 (Candida albicans [3]): > 128 µg/mL

O=[N+]([O-])c1cccc(Cl)c1CNCCc1c[nH]c2ccccc12
MBIC50 (Candida albicans [1]): 16 µg/mL | MBIC50 (Candida albicans [2]): 8 µg/mL | MIC50 (Candida albicans [3]): > 128 µg/mL

Clc1ccc(CNCCc2c[nH]c3ccccc23)cc1
MBIC50 (Candida albicans [1]): 16 µg/mL | MBIC50 (Candida albicans [2]): 32 µg/mL | MIC50 (Candida albicans [3]): 32 µg/mL (≈ 112 µM)

O=C(NCCc1c[nH]c2ccccc12)c1ccccc1
MBIC50 (Candida albicans [1]): 32 µg/mL | MBIC50 (Candida albicans [2]): 32 µg/mL | MIC50 (Candida albicans [3]): > 128 µg/mL

O=C(NCCc1c[nH]c2ccccc12)c1cccnc1 [NICOTREDOLE]
MBIC50 (Candida albicans [1]): >128 µg/mL | MBIC50 (Candida albicans [2]): 64 µg/mL | MIC50 (Candida albicans [3]): > 128 µg/mL

NCCc1c[nH]c2ccccc12 [TRYPTAMINE]
MBIC50 (Candida albicans [1]): 128 µg/mL | MBIC50 (Candida albicans [2]): >128 µg/mL | MIC50 (Candida albicans [3]): > 128 µg/mL
